In ChEMBL document CHEMBL1134785, “Synthesis and biological evaluation of prostaglandin-F alkylphosphinic acid derivatives as bone anabolic agents for the treatment of osteoporosis” (J Med Chem, 2001):

What was measured:
[1] = test system: Rattus norvegicus; assay: Bone Volume /Tissue Volume (%)measured Histomorphometrically after a dose of 3000 ug/kg in proximal tibial metaphysis; type: functional; details: at 3000 µg/kg
[2] = Dissociation constant was determined; type: physicochemical
[3] = test system: Rattus norvegicus; assay: Mineral apposition rate ([…])bone Histomorphometrically after a dose of 30 ug/kg in proximal tibial metaphysis; type: functional
Outline: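 Ovariectomized six-month-old rats, 6-8 per group, were dosed subcutaneously once daily at 0.01–3.0 mg/kg for 60 days, starting 60 days after surgery. Vehicle was acetate-buffered saline, methylcellulose and polyoxyethylenesorbitan monooleate. Labels were xylenol orange 90 mg/kg pretreatment and calcein 10 mg/kg at 14 and 4 days before necropsy. Histomorphometry covered the proximal tibial metaphysis, 1–4 mm distal to the growth plate–metaphyseal junction. ANOVA/LSD versus vehicle.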

[4] = test system: Rattus norvegicus; assay: Derived trabecular no […]measured using micro Computed Tomography(CT) after a dose of 100 ug/kg in Vertebral Bone; type: functional, Trabecula
Outline: (§1)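 Micro-CT of the fifth lumbar vertebra, measuring cancellous bone volume and architecture. Rats were 6 months old, OVX 60 days before treatment, then dosed daily for 60 days. Test-agent doses were 10–3000 µg/kg, given as a once-daily subcutaneous injection; 6 mg/kg/day was given to the positive-control group. Groups were compared with vehicle by ANOVA plus LSD test.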

[5] = test system: Rattus norvegicus; assay: connectivity density (mm-3) using micro Computed Tomography(CT) after a does of 300 ug/kg in Vertebral Bone; type: functional
Outline: (§2)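 Rats were ovariectomized at 6 months of age and, after 60 days, dosed subcutaneously once daily for 60 days, with vehicle of acetate-buffered saline, methylcellulose and polysorbate. At necropsy the fifth lumbar vertebra was scanned by micro-CT to obtain cancellous architecture. Groups were 6-8 rats; results were compared to vehicle by ANOVA with least significant difference test.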

[6] = test system: Rattus norvegicus; assay: Periosteal mineral apposition rate ([…]) measured Histomorphometrically after a dose of 30 ug/kg in tibial diaphysis; type: functional
Outline: (§3)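 Six-month-old rats, bilaterally ovariectomized, 6-8 per group, on natural chow. After 60 days they received once-daily subcutaneous dosing for 60 days at 0.01–3.0 mg/kg. Vehicle was acetate-buffered saline with methylcellulose and polyoxyethylenesorbitan monooleate. Labels were xylenol orange 90 mg/kg before treatment and calcein 10 mg/kg 14 and 4 days before sacrifice. Tibial histomorphometry was read under fluorescent light, with ANOVA/LSD versus vehicle.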

[7] = test system: Rattus norvegicus; assay: connectivity density (mm-3) using micro Computed Tomography(CT) after a does of 1000 ug/kg in Vertebral Bone; type: functional; outline: as §2
[8] = test system: Rattus norvegicus; assay: Tissue area (mm) measured Histomorphometrically after a dose of 300 ug/kg in tibial diaphysis; type: functional
Outline: (§4)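 Rats on natural chow (1.46% Ca) were bilaterally ovariectomized at 6 months and left untreated for 60 days. They then received once-daily subcutaneous doses for 60 days, with vehicle of acetate-buffered saline, methylcellulose and polysorbate. Xylenol orange (90 mg/kg) was given before treatment and calcein (10 mg/kg) 14 and 4 days before sacrifice. Tibiae were analysed by fluorescent histomorphometry, 6-8 rats/group, ANOVA/LSD vs vehicle.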

[9] = test system: Rattus norvegicus; assay: Periosteal mineralizing surface (%) measured Histomorphometrically after a dose of 100 ug/kg in tibial diaphysis; type: functional; outline: as §4
[10] = test system: Rattus norvegicus; assay: Periosteal mineralizing surface (%) measured Histomorphometrically after a dose of 1000 ug/kg in tibial diaphysis; type: functional; outline: as §4
[11] = test system: Rattus norvegicus; assay: Derived trabecular no […]measured using micro Computed Tomography(CT) after a dose of 3000 ug/kg in Vertebral Bone; type: functional, Trabecula; outline: as §1
[12] = test system: Rattus norvegicus; assay: Periosteal mineral apposition rate ([…]) measured Histomorphometrically after a dose of 10 ug/kg in tibial diaphysis; type: functional; outline: as §3
[13] = test system: Rattus norvegicus; assay: Bone formation rate/tissue volume (%/year)bone Histomorphometrically after a dose of 1000 ug/kg in proximal tibial metaphysis; type: functional; details: at 1000 µg/kg
[14] = biological target: T1, Prostaglandin D2 receptor (Homo sapiens, UniProt Q13258); assay: In vitro binding at DP human prostaglandin receptor using [3H]- PGD-2 as radioligand
T1 sequence (Q13258 whole entry): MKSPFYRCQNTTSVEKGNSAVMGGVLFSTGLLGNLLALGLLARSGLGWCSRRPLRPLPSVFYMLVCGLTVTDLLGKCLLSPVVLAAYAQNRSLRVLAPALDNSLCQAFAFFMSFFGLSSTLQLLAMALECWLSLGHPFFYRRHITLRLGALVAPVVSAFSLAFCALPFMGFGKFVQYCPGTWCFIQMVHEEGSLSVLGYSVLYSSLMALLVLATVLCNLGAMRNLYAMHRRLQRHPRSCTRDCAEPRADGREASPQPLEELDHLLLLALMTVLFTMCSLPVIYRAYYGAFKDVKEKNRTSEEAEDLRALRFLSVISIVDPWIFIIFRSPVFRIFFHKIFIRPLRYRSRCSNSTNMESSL
Outline: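 hDP stably expressed in HEK-293 cells, collected 4-5 days after seeding. Membranes made by lysis and 100000g spin, then taken up at 1 mg protein/mL in TME buffer at pH 7.4. Competition binding used 5 nM [3H]PGD2, read by filtration and scintillation counting.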

[15] = test system: Rattus norvegicus; assay: Endosteal eroded surface(%) measured Histomorphometrically after a dose of 300 ug/kg in tibial diaphysis; type: functional
Outline: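 Tibial histomorphometry in 6-month-old rats, OVX 60 days before treatment, then daily injection for 60 days. Vehicle was acetate-buffered saline with methylcellulose and polyoxyethylenesorbitan monooleate. Rats received xylenol orange 90 mg/kg before treatment and calcein 10 mg/kg at 14 and 4 days pre-sacrifice. Rats were killed by cardiac puncture under ketamine/xylazine. Groups were compared with vehicle by ANOVA plus LSD test.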

[16] = test system: Rattus norvegicus; assay: Periosteal mineralizing surface (%) measured Histomorphometrically after a dose of 300 ug/kg in tibial diaphysis; type: functional; outline: as §4
[17] = test system: Rattus norvegicus; assay: Trabecular no (mm)measured Histomorphometrically after a dose of 3000 ug/kg in proximal tibial metaphysis; type: functional, Trabecula
Outline: (§5)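 Six-month-old rats were ovariectomized, and 60 days later daily subcutaneous dosing began for 60 days, with vehicle of acetate-buffered saline, methylcellulose and polysorbate. Xylenol orange (90 mg/kg) labelled bone pre-treatment and calcein (10 mg/kg) 14 and 4 days pre-sacrifice. Histomorphometry covered the proximal tibial metaphysis 1-4 mm distal to the growth plate-metaphyseal junction. Groups were 6-8 rats, compared by ANOVA/LSD vs vehicle.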

[18] = test system: Rattus norvegicus; assay: connectivity density (mm-3) using micro Computed Tomography(CT) after a does of 3000 ug/kg in Vertebral Bone; type: functional; outline: as §2
[19] = test system: Rattus norvegicus; assay: Periosteal mineralizing surface (%) measured Histomorphometrically after a dose of 30 ug/kg in tibial diaphysis; type: functional; outline: as §4
[20] = test system: Rattus norvegicus; assay: Trabecular thickness […] measured Histomorphometrically after a dose of 300 ug/kg in proximal tibial metaphysis; type: functional, Trabecula; outline: as §5
[21] = test system: Rattus norvegicus; assay: Endosteal mineralizing surface Histomorphometrically after a dose of 1000 ug/kg in tibial diaphysis; type: functional; outline: as §3
[22] = test system: Rattus norvegicus; assay: Bone Volume /Tissue Volume (%)measured using micro Computed Tomography(CT) after a dose of 3000 ug/kg in Vertebral Bone; type: functional; details: at 3000 µg/kg

For `CP(=O)(O)CCC/C=C\C[C@@H]1[C@@H](/C=C/[C@@H](O)COc2ccccc2)[C@H](O)C[C@@H]1O`, the Activity [1] was 8.51%, the pKa [2] was 3.1 and the Mineral apposition rate [3] was 1.09 µm/day. It also gave a Derived trabecular number [4] of 4.83 mm-1, a Connectivity density [5] of 66.71 mm**-3 and a Periosteal mineral apposition rate [6] of 0.31 µm/day. It also gave a Connectivity density [7] of 59.66 mm**-3, a Tissue area [8] of 5.01 mm and a Periosteal mineralizing surface [9] of 15.21%. It also gave a Periosteal mineralizing surface [10] of 10.35%, a Derived trabecular number [11] of 4.71 mm-1 and a Periosteal mineral apposition rate [12] of 0.49 µm day-1. For the same compound, the Activity [13] was 23.44%, the IC50 [14] was > 10 µM and the Endosteal eroded surface [15] was 1.32%. For the same compound, the Periosteal mineralizing surface [16] was 9.56%, the Trabecular no. [17] was 1.51 1/mm and the Connectivity density [18] was 55.9 mm**-3. The Periosteal mineralizing surface [19] was 26.23%, the Trabecular thickness [20] was 44 µm and the Endosteal mineralizing surface [21] was 35.29%. It also gave an Activity [22] of 39.48%.
